The values that follow come from ChEMBL document CHEMBL1275392, “Assessment of chemoselective neoglycosylation methods using chlorambucil as a model” (2010).

Some results are limits rather than exact numbers.

As a reminder, the GI50 is the concentration that inhibits growth by half. Read a high GI50 as less potent growth inhibition.

Assay [1] is described as follows: Growth inhibition of human p53 deficient Hep3B cells after 7 days by celltiter-glo assay. In kind it is functional, Hep 3B2. The conditions noted are these: 168 h. An outline of the steps: (§1)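 Cells seeded at 500 per well in 384-well plates. Compounds came from 30 mM DMSO stocks, serially diluted and tested in quadruplicate. Incubation was 7 d at 37 °C under 5% CO2. Calcein AM (10 μM) and EthD-1 were added, followed by a fluorescence read. CellTiter-Glo lysis was then done for 10 min at room temperature, with a luminescence read. GI50 came from curve fitting.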
In general terms: In ATP-based viability assays light output follows the ATP content of the culture.

In the next assay the test system is SK-OV-3. Briefly: Growth inhibition of human SKOV3 cells after 7 days by celltiter-glo assay. In kind it is functional. The settings on record: SK-OV-3, 168 h.
Another assay concerns MCF7. Put plainly: Growth inhibition of human MCF7 cells after 7 days by celltiter-glo assay. In kind it is functional. The conditions noted are these: MCF7, 168 h.
The next assay relates to NCI-H460. Put plainly: Growth inhibition of human NCI-H460 cells after 7 days by celltiter-glo assay. In kind it is functional. The settings on record: NCI-H460, 168 h.
The test system of a further assay is HT-29. Briefly: Growth inhibition of human HT-29 cells after 7 days by celltiter-glo assay. Format: functional. The conditions noted are these: HT-29, 168 h.
The next assay relates to HCT-15. Briefly: Growth inhibition of human HCT15 cells after 7 days by celltiter-glo assay. Format: functional. The conditions noted are these: HCT-15, 168 h.
Assay [2] is described as follows: Growth inhibition of human p53 deficient H1299 cells after 7 days by celltiter-glo assay. In kind it is functional. The conditions noted are these: NCI-H1299, 168 h. An outline of the steps: as §1
Another assay has as its system A549. Put plainly: Growth inhibition of human A549 cells expressing p53 after 7 days by celltiter-glo assay. In kind it is functional. The settings on record: A549, 168 h.
Another assay has as its system SF-268. Put plainly: Growth inhibition of human SF268 cells after 7 days by celltiter-glo assay. In kind it is functional. The settings on record: SF-268, 168 h.
A further assay has as its system DU-145. Put plainly: Growth inhibition of human DU145 cells after 7 days by celltiter-glo assay. The settings on record: DU-145, 168 h. Format: functional.

With `CON(CCCc1ccc(N(CCCl)CCCl)cc1)[C@@H]1O[C@H](C)[C@@H](O)[C@H](O)[C@H]1O`, the 50% growth inhibitory concentration (GI50) in assay [1] amounted to 4.4 µM; with SK-OV-3 it was 2.9 µM; in the assay with MCF7 it was 5.8 µM; in the assay on NCI-H460 it was 8.5 µM; in the assay on HT-29 it was 2.2 µM; with HCT-15, 1.1 µM. The GI50 in assay [2] is 1.8 µM; in the assay on A549, 4.6 µM; in the assay with SF-268 it was 2.9 µM; in the assay on DU-145 it was 4.9 µM.
On to `CON(CCCc1ccc(N(CCCl)CCCl)cc1)[C@@H]1O[C@H](CO)[C@@H](O)[C@H](O[C@H](C)C(=O)O)[C@H]1NC(C)=O`, for which the GI50 in assay [1] was 8 µM; with SK-OV-3, 7 µM; in the assay on MCF7, 4.5 µM; in the assay with NCI-H460 it was 13.1 µM; in the assay on HT-29, 6.3 µM; with HCT-15, 3.1 µM. Moreover, the GI50 in [2] worked out at 2.4 µM; with A549 it was 8.6 µM; in the assay with SF-268, 4.1 µM; in the assay with DU-145 it was 8.9 µM.
Regarding `CO[C@@H]1[C@@H](O)[C@H](N(CCCc2ccc(N(CCCl)CCCl)cc2)OC)O[C@H](CO)[C@H]1O`, the GI50 turned out to be 4.2 µM in [1]; 2.4 µM with SK-OV-3; 8.3 µM in the assay on MCF7; 7.8 µM with NCI-H460; 2.7 µM with HT-29; 1.1 µM in the assay on HCT-15. In addition, the GI50 turned out to be 1.7 µM in assay [2], 3.6 µM in the assay on A549, 2.8 µM with SF-268 and 5.1 µM with DU-145.
As to `CON(CCCc1ccc(N(CCCl)CCCl)cc1)[C@@H]1OC[C@@H](O)[C@H]1O`, the GI50 was determined as 4.1 µM in assay [1]; 2.6 µM with SK-OV-3; 8 µM with MCF7; 7.8 µM in the assay on NCI-H460; 1.6 µM in the assay with HT-29; 0.77 µM with HCT-15. In addition, the GI50 in assay [2] worked out at 1.1 µM; in the assay on A549, 3.1 µM; with SF-268, 2.4 µM; with DU-145 it was 5 µM.
As for `CON(CCCc1ccc(N(CCCl)CCCl)cc1)[C@H]1C[C@@H](O)[C@H](O)[C@@H](CO)O1`, the GI50 came to 3.7 µM in [1]; 1.12 µM in the assay with SK-OV-3; 5.4 µM with MCF7; 5.4 µM with NCI-H460; 1.2 µM in the assay on HT-29; 0.7 µM in the assay on HCT-15. Also, the GI50 in assay [2] amounted to 0.58 µM; with A549, 3.1 µM; in the assay with SF-268, 2.5 µM; with DU-145, 4.3 µM.
With `CON(CCCc1ccc(N(CCCl)CCCl)cc1)C1O[C@H](C)[C@H](O)[C@H](O)[C@H]1O` (stereo not given in full), the GI50 in assay [1] worked out at 2.6 µM; in the assay with SK-OV-3, 1.7 µM; with MCF7, 3 µM; with NCI-H460, 5.9 µM; in the assay with HT-29 it was 6.7 µM; in the assay with HCT-15 it was 0.82 µM. The GI50 in [2] turned out to be 3.5 µM; with A549 it was 9.6 µM; in the assay on SF-268, 1.7 µM; in the assay with DU-145 it was 4.1 µM.
Regarding `CON(CCCc1ccc(N(CCCl)CCCl)cc1)C1O[C@H](CO)[C@@H](O)[C@@H](O)[C@@H]1O` (stereo not given in full), the GI50 in assay [1] amounted to 1.7 µM; in the assay with SK-OV-3, 1.9 µM; with MCF7, 6.5 µM; with NCI-H460, 6.6 µM; in the assay on HT-29, 1.6 µM; in the assay on HCT-15, 1.4 µM. Moreover, the GI50 in [2] amounted to 0.91 µM; in the assay with A549 it was 2.4 µM; in the assay with SF-268, 1.9 µM; in the assay on DU-145, 4.1 µM.
Regarding `CON(CCCc1ccc(N(CCCl)CCCl)cc1)[C@H]1C[C@@H](O)[C@H](O)[C@@H](C)O1`, the GI50 came to 3.8 µM in [1]; 3.2 µM with SK-OV-3; 3.1 µM with MCF7; 5.7 µM with NCI-H460; 3.2 µM in the assay with HT-29; 2.5 µM in the assay with HCT-15. Moreover, the GI50 worked out at 4.8 µM in [2], 3.1 µM with A549, 2.3 µM in the assay with SF-268 and 5.5 µM in the assay on DU-145.
For the molecule `CON(CCCc1ccc(N(CCCl)CCCl)cc1)C1O[C@@H](C)[C@@H](OCc2ccccc2)[C@@H](OCc2ccccc2)[C@@H]1OCc1ccccc1` (stereo not given in full), the 50% growth inhibitory concentration (GI50) came to 9.5 µM in [1]; 7.2 µM in the assay with SK-OV-3; 4 µM in the assay on MCF7; 15.8 µM in the assay with NCI-H460; 7.5 µM with HT-29; 4.6 µM in the assay with HCT-15. The GI50 in assay [2] stood at 3.3 µM; in the assay with A549, 6.4 µM; in the assay with SF-268, 5.7 µM; in the assay on DU-145, 10 µM.
On to `CON(CCCc1ccc(N(CCCl)CCCl)cc1)C1OC[C@H](O)[C@H](O)[C@H]1O` (stereo not given in full), for which the GI50 stood at 1.9 µM in [1]; 2.2 µM in the assay on SK-OV-3; 5.4 µM with MCF7; 6.1 µM in the assay on NCI-H460; 1.9 µM in the assay with HT-29; 1 µM in the assay with HCT-15. For the same molecule, the GI50 in assay [2] stood at 0.84 µM; in the assay on A549, 2.3 µM; in the assay on SF-268, 1.9 µM; in the assay on DU-145, 3.6 µM.
Consider `CON(CCCc1ccc(N(CCCl)CCCl)cc1)C1OC[C@@H](O)[C@@H](O)[C@@H]1O` (stereo not given in full), for which the GI50 in [1] was found to be 1.6 µM; in the assay on SK-OV-3, 2 µM; with MCF7, 4.6 µM; in the assay on NCI-H460 it was 5 µM; with HT-29, 1.5 µM; with HCT-15 it was 0.9 µM. For the same molecule, the GI50 in assay [2] came out at 0.73 µM; in the assay with A549 it was 2 µM; with SF-268 it was 1.8 µM; with DU-145 it was 3.3 µM.
Turning to `CON(CCCc1ccc(N(CCCl)CCCl)cc1)C1O[C@H](CO)[C@H](O)[C@H](O)[C@H]1O` (stereo not given in full), the GI50 in assay [1] was found to be 3.6 µM; with SK-OV-3 it was 3.4 µM; in the assay on MCF7 it was 1.3 µM; with NCI-H460, 9.7 µM; in the assay on HT-29 it was 3.3 µM; with HCT-15, 2.4 µM. Further, the GI50 in [2] was found to be 1.3 µM; in the assay with A549, 4.4 µM; in the assay on SF-268 it was 1.9 µM; in the assay with DU-145, 5.6 µM.
Turning to `C[C@H]1OC(N(O)CCCc2ccc(N(CCCl)CCCl)cc2)[C@H](O)[C@@H](O)[C@H]1O` (stereo not given in full), the GI50 in assay [1] amounted to 3.6 µM; in the assay on SK-OV-3 it was 4.7 µM; in the assay on MCF7 it was 2.7 µM; in the assay on NCI-H460, 4.9 µM; with HT-29, 4.6 µM; with HCT-15, 3.8 µM. For the same molecule, the GI50 in assay [2] was found to be 2.6 µM; in the assay on A549, 6.4 µM; in the assay on SF-268 it was 1.4 µM; in the assay with DU-145 it was 5.7 µM.
With `CON(CCCc1ccc(N(CCCl)CCCl)cc1)C1C[C@@H](O)[C@@H](O)CO1` (stereo not given in full), the GI50 is 2.5 µM in assay [1]; 2.2 µM with SK-OV-3; 1.3 µM with MCF7; 5.2 µM in the assay with NCI-H460; 2.3 µM in the assay with HT-29; 2.2 µM with HCT-15. In addition, the GI50 in assay [2] came to 3.9 µM; with A549 it was 2.5 µM; in the assay with SF-268, 2 µM; in the assay with DU-145, 3.3 µM.
As to `CON(CCCc1ccc(N(CCCl)CCCl)cc1)C1O[C@H](CO)[C@@H](O)[C@H](O)[C@@H]1NC(C)=O` (stereo not given in full), the GI50 in assay [1] came out at 9.8 µM; in the assay with SK-OV-3, 10.1 µM; with MCF7, 9 µM; in the assay on NCI-H460, 33.3 µM; in the assay on HT-29 it was 8.7 µM; in the assay with HCT-15, 22 µM. The concentration for 50% growth inhibition (GI50) in [2] is 2.7 µM; in the assay with A549, 21 µM; in the assay with SF-268, 3.4 µM; in the assay on DU-145 it was 16 µM.
On to `O=C(CCCc1ccc(N(CCCl)CCCl)cc1)NN[C@@H]1O[C@H]2[C@H](OC(=O)[C@H]2O)[C@H]1O`, for which the GI50 is 17.7 µM in [1]; 37 µM in the assay with SK-OV-3; 9.9 µM with MCF7; 43 µM in the assay on NCI-H460; 30 µM in the assay on HT-29; over 100 µM in the assay with HCT-15. The GI50 in assay [2] amounted to 12.9 µM; in the assay on A549 it was 31 µM; with SF-268 it was 8.9 µM; with DU-145 it was 23 µM.
For the molecule `O=C(O)CCCc1ccc(N(CCCl)CCCl)cc1` [CHLORAMBUCIL], the GI50 in assay [1] came out at 5.1 µM; in the assay with SK-OV-3, 5.5 µM; with MCF7, 8.2 µM; with NCI-H460, 11 µM; in the assay with HT-29, 5 µM; in the assay on HCT-15, 8.1 µM. The GI50 amounted to 4.9 µM in [2], 6.1 µM in the assay with A549, 5.4 µM in the assay on SF-268 and 9.4 µM in the assay on DU-145.
Regarding `CON(CCCc1ccc(N(CCCl)CCCl)cc1)[C@@H]1O[C@H](COCc2ccccc2)[C@@H](OCc2ccccc2)[C@H]1OCc1ccccc1`, the GI50 (in assay [1]; in the assay with SK-OV-3; in the assay with MCF7; with NCI-H460; in the assay with HT-29; in the assay with HCT-15) was over 100 µM in each case. The concentration for 50% growth inhibition (GI50) is 82 µM in [2], over 100 µM with A549, over 100 µM in the assay with SF-268 and over 100 µM in the assay with DU-145.
Take `CON(CCCc1ccc(N(CCCl)CCCl)cc1)C1O[C@@H](CO)[C@H](O)[C@@H](O)[C@H]1O` (stereo not given in full): the GI50 came to 3.7 µM in assay [1]; 2.9 µM in the assay on SK-OV-3; 2.2 µM in the assay with MCF7; 9.8 µM in the assay with NCI-H460; 3.4 µM in the assay on HT-29; 2.2 µM in the assay with HCT-15. Also, the GI50 was 1.2 µM in assay [2], 4.1 µM with A549, 2 µM in the assay with SF-268 and 4.9 µM in the assay with DU-145.
